Assay outcomes deposited in PubChem by several laboratories.
STEP block = blocks human striatal-enriched tyrosine phosphatase | actives 0.25% (n = 360,000) | inhibition, % at 20 µM | recombinant STEP, OMFP fluorogenic substrate, fluorescence | P54829;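 active = inhibition at 20 µM, scaled per plate between control wells, above about 37%, limit read from the data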;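 note: 0% = DMSO with enzyme and substrate and 100% = substrate only without enzyme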
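Measure: Control-normalized % inhibition with plate pattern correction | Test system: STEP phosphatase, cell-free reaction | Medium: pH 6.0 Bis-Tris with DTT and Tween 20 | Technique: Fluorescence, 480/540 nm | Times: Reaction 20 min, ambient temperature | Doses: Single compound dose of 20 µM, 1% DMSO final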
Scp-1 inhibitor = Scp-1 (human) phosphatase inhibition. Recombinant Scp1, phosphopeptide, malachite green phosphate absorbance. inhibition, % at 20 µM. actives 0.88% (n = 340,000);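 active = inhibition above about 50% at 20 µM, limit read from the data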;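 note: plate controls were DMSO wells with enzyme for no effect and wells lacking enzyme for full effect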
Target sequence (Q9GZU7 76-261 limits assumed): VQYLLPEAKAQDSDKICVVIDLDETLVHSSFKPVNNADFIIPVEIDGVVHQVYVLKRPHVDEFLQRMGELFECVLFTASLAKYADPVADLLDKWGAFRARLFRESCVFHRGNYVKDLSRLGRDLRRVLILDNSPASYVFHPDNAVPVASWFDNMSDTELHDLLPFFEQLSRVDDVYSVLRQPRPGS
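Material – SCP-1 phosphatase catalytic domain, residues 76-261 · Buffer or medium – Acidic Tris acetate buffer with magnesium and detergent · Also added – Phospho 17-mer peptide substrate · Compound – single 20 µM dose, 1% DMSO · Times – 45 min room-temperature reaction, 5 min colour, 30 min stabiliser · Technique – Phosphate-binding colour reagent, absorbance read at 630 nm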
Pemphigus Ab inh = inhibitors of pemphigus antibody binding to human desmoglein-3 | P32926 | DSG3-coupled beads, scFv-anti-DSG3-GFP binding, flow cytometry; hits give low values | binding (percent of control), % at 10 µM | actives 0.48% (n = 310,000) | AID 588358;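 active = binding more than 3 SD below its plate's average and above zero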;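 note: hits lower antibody fragment binding to DSG3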
LMPTP inh = LMPTP (human) inhibition; recombinant LMPTP-A, OMFP fluorogenic substrate, fluorescence intensity; inhibition, % at 20 µM; actives 0.22% (n = 360,000); AID 651560;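 active = compounds that cut the enzyme signal by at least half of the control window in the single-dose screen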;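 note: plate controls were DMSO wells with enzyme plus substrate for no effect and substrate without enzyme for full effect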
Target sequence (P24666 whole entry, looked up): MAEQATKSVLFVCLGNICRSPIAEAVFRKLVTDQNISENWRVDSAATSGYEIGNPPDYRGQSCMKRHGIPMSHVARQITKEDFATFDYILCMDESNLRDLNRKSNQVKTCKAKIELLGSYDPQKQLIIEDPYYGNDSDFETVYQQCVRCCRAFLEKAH
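Assay system: LMPTP-A enzyme. Input: 0.625 nM LMPTP-A final. Probe or stimulus: 400 µM OMFP. Compound dosing: single 20 µM dose. Schedule: 50 min dark incubation at room temperature. Detection: fluorescence intensity of OMFP turnover product. Read-out: percent inhibition versus substrate-only and uninhibited controls. Benchmarks: no-enzyme low control, uninhibited high control.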
SUMO1 PPI mod = alters human SUMO1 binding to SIM partners | inhibition, % at 20 µM | SUMO1 binding to a labelled peptide, TR-FRET, 1 h | AID 602429 | P63165 | actives 0.33% (n = 360,000); in the data active = inhibition above about 37%
Target sequence (P63165 whole entry, looked up): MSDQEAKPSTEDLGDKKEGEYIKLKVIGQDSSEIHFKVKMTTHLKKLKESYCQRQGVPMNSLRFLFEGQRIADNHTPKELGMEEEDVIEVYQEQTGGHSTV
Scp-1 conf = Scp-1 (human) inhibition, single-dose confirmed; shares compounds with Scp-1 inhibitor; inhibition, % at 20 µM; recombinant SCP-1 catalytic domain, phosphate release, malachite green absorbance; actives 61% (n = 2,500);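 note: plate controls were DMSO with enzyme for no effect and buffer wells lacking enzyme for full effect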
MG interference = colorimetric interference in Scp-1 counter-screen. shares compounds with Scp-1 inhibitor. Colorimetric interference counterscreen, malachite green absorbance 630 nm. apparent inhibition (interference), % at 20 µM. 2,500 tested, under 10 active. AID 540313;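 note: compounds added after enzyme reaction finished so only phosphate colour detection is probed; plate controls were DMSO wells with completed Scp-1 reaction for no effect and substrate wells lacking enzyme for full effect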
Scp-1 Tm shift = binds human Scp-1, shifting its melting temperature; Recombinant SCP1, Sypro Orange thermal shift Tm; AID 540329; actives 25% (n = 1,500); thermal shift relative to vanadate control, % at 40 µM; shares compounds with Scp-1 inhibitor;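 active = substances whose mean melting-temperature shift, as a percentage of the reference inhibitor's shift, reaches about 5.3%, limit read from the data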;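 note: 0% = Tm of DMSO wells and 100% = Tm with sodium orthovanadate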
Numbers without * were called inactive; x = not tested or not shown. Compounds with a hit are over-represented: about 1.7% of the library has one in this group of screens.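 Rule for the calls, unless noted: active = inhibition of at least 30% at 20 µM; inactive = the rest.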

SMILES	STEP block	Scp-1 inhibitor	Pemphigus Ab inh	LMPTP inh	SUMO1 PPI mod	Scp-1 conf	MG interference	others
Cc1c(C(=O)Nc2ccc3c(c2)OCCO3)sc2ncnc(N3CCCCC3C)c12 (stereo not given)	1.1	8.0	100.5	2.4	-8.6	x	x
Cc1cc(C)c2oc(C(=O)NCCc3ccc(S(N)(=O)=O)cc3)cc(=O)c2c1	-2.2	-12.3	87.8	-0.7	3.6	x	x
Cc1ccc(C(=O)OCc2cc(=O)n3ccsc3n2)s1	-5.2	-6.8	95.9	0.0	29.0	x	x
COc1ccc(OC)c(-c2nc3cc4ccccc4cc3nc2-c2ccccc2)c1	-1.6	-8.6	80.4	2.8	-6.1	x	x
CN=CC1=C(O)c2ccccc2C1=O	-2.6	-6.8	97.3	-0.2	-12.0	x	x
O=C1CC(=O)Nc2cc(S(=O)(=O)Nc3cccc(C(F)(F)F)c3)ccc2N1	-2.4	-4.7	100.4	-0.8	6.7	-4.7	-7.3
C[C@@H]1CN([C@@H](C)CO)C(=O)c2cccc(NS(C)(=O)=O)c2O[C@H]1CN(C)Cc1ccc(Oc2ccccc2)cc1	-0.8	1.7	95.3	-1.3	-1.1	x	x
Cc1ccc(NC(=O)CN2C(=O)S/C(=C\c3cc(C)n(-c4cccc(C(=O)O)c4)c3C)C2=O)cc1	-0.7	-10.4	99.3	1.5	-12.2	x	x
CN(c1cccc(Cl)c1)S(=O)(=O)c1cccc(C(=O)NC2=NCCS2)c1	1.2	0.2	x	0.4	0.2	x	x
COc1ccccc1NC(=O)NCCN1CCNC1=O	1.3	-10.5	x	-0.3	-0.4	-10.3	-13.6
Cc1ccc(CSCC(=O)Nc2ccc(N3CCOCC3)cc2N2CCOCC2)cc1	-1.6	-3.5	113.0	0.4	0.9	x	x
O=C(Nc1cccc(S(=O)(=O)NC2=NCCCCC2)c1)C1COc2ccccc2O1 (stereo not given)	7.4	50.4*	103.4	22.4	-2.9	65.1*	-8.4	Scp-1 Tm shift=-10.6
CNC(=S)N/N=C1\C(=O)c2cccc3cccc1c23	0.7	-4.8	107.2	2.2	-11.4	x	x
O=C(OCc1ccc(Br)cc1F)c1cc2ccccc2oc1=O	2.1	-1.4	x	0.5	-5.0	x	x
Cc1ccc(N2CC(C(=O)Nc3nnc(SCCC4OCCO4)s3)CC2=O)cc1 (stereo not given)	-3.1	-8.3	103.0	-0.6	7.4	-22.1	-18.6
CCCC(=O)Nc1nc(C)c(-c2csc(Nc3cc(OC)ccc3OC)n2)s1	1.1	-1.9	100.0	3.3	-3.2	x	x
NC1=NC(=O)C(CC(=O)NCc2ccccc2)S1 (stereo not given)	0.0	3.1	99.3	-0.6	-4.8	-13.2	-9.0
O=C(c1ccc(NC2=NC3CS(=O)(=O)CC3S2)cc1)N(CCO)Cc1ccccc1 (stereo not given)	8.3	-4.7	107.6	0.3	-0.7	x	x
Cc1ccc(Cn2cc(SCC(=O)Nc3nccs3)c3ccccc32)cc1	-1.0	6.0	104.2	-0.7	-3.1	x	x
CC1CCC(NC(=O)Cn2c(=O)oc3cc(S(=O)(=O)N4CCCC4)ccc32)CC1 (stereo not given)	3.2	63.1*	100.0	5.2	1.8	44.0*	-20.3	Scp-1 Tm shift=-26.2
Cc1ccc(CN2CC(C(=O)Nc3nc(C)cs3)CC2=O)cc1 (stereo not given)	-0.3	x	100.0	-0.1	-1.9	x	x
O=C(Nc1ccc2c(c1)OCO2)c1cc2ncc(Br)cn2n1	11.6	57.4*	95.7	36.5	8.7	66.4*	-5.2	Scp-1 Tm shift=1.1
O=Cc1ccc(-c2cccs2)s1	-2.6	9.6	92.0	-0.5	-25.2	x	x
CC(NC(=O)COC(=O)c1cccc(S(=O)(=O)N2CCCC2)c1)c1ccccc1 (stereo not given)	-1.2	53.0*	113.8	-1.6	-1.3	-12.6	-17.0
Cc1cccc(N2CCN(S(=O)(=O)c3ccc4c(c3)C(C)(C)C(=O)N4C)CC2)c1C	6.0	85.2*	99.3	6.4	0.5	68.9*	-6.8	Scp-1 Tm shift=-2.2
CCc1cccc(NC(=O)CCCCCC2NC(=O)NC2C)c1 (stereo not given)	-1.7	-7.4	106.1	-1.5	1.7	-18.8	-15.6
CC(C)n1cnc2c(Nc3ccc(C(=O)O)cc3)nc(Cl)nc21	3.1	-11.2	102.7	-0.8	6.2	x	x
CCn1c(C)nc2cc(C(=O)NNC(=S)Nc3ccc(C)cc3)ccc21	2.1	-4.0	98.2	0.6	1.6	x	x
